Laboratory results published in paper PMC3364105 (Nature Biotechnology, 2011).
Blank lines part the entries; values can stand above or below the compound they belong to.

Key:
Assay type in all cases: in vivo
[1] = test system: sciatic nerve; experiment: Cy5-NP41 nerve labeling and localization in thy1-YFP transgenic mice; details: for nerve-to-muscle contrast / nerve labeling: injected into thy1-YFP transgenic mice
[2] = Behavior, activity, weight and morbidity after injection; details: mice, injections of 75–300 nmoles
[3] = Biodistribution and urine metabolites after systemic administration; details: mice
Outline: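 Mice received 150 nmoles FAM- or Cy5-labeled test peptide intravenously. Organs were harvested and fluorescence uptake was evaluated. Urine was analysed by MALDI mass spectrometry to identify the major fluorescently labeled species. The control was an all-D-amino-acid FAM-labeled peptide.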

[4] = test system: peripheral nerves; details: FAM-labeled peptide, intravenous, living mice; for background binding to surrounding nonneural tissue: 2–4 h after injection
Outline: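 Peptides were made as fluorescein-5(6)-carbonyl (FAM) conjugates on a C-terminal lysinamide. The control was a same-format peptide with the shared amino acids in random order. Each was given intravenously to living mice, and FAM fluorescence contrast between peripheral nerve and muscle was evaluated 2–4 h post-injection.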

- change in behavior or activity [2]: no change in behavior or activity
- state of peptide recovered in urine ([3]; urine, liquid chromatography–electrospray mass spectrometry / MALDI-MS): efficiently metabolized
- major fluorescently labeled species in urine ([3]; urine, matrix-assisted laser desorption/ionization mass spectrometry): cysteinamide-Cy5
Compound: acetyl-SHSNTQTLAKAPEHTGC-(Cy5)-amide [Cy5-NP41]
- localization within nerve ([1]; 3–5 µm cryosections of nerves from thy1-YFP animals): localized to the epineurium of the nerves with some labeling of the perineurium and endoneurium, but did not colocalize with either myelin or axons
- nerve-to-muscle contrast / nerve labeling [1]: precisely labeled nerves that expressed YFP
- biodistribution of fluorescence ([3]; intravenous, 150 nmoles, harvested organs): majority of the fluorescence accumulated in the kidney and was excreted into the urine

Compound: CCN1/C(=C/C=C/C=C/C2=[N+](CCCCCC(=O)O)c3ccc(S(=O)(=O)O)cc3C2(C)C)C(C)(C)c2cc(S(=O)(=O)[O-])ccc21 [unconjugated Cy5, reference compound]
- nerve-to-muscle contrast / nerve labeling [1]: No nerve-to-muscle contrast was detected

Compound: NTQTLAKAPEHT [NP41]
- nerve-to-muscle contrast ([4]; evaluated 2–4 h after injection): best nerve to nonnerve contrast

Compound: AHHNSWKAKHHS [NP38]
- background binding to surrounding nonneural tissue [4]: high-background binding to the surrounding nonneural tissue

Compound: TYTDWLNFWAWP [NP39]
- background binding to surrounding nonneural tissue [4]: high-background binding to the surrounding nonneural tissue
